Experimental data: ChEMBL document CHEMBL1141592, “Synthesis and anti-inflammatory activities of mono-carbonyl analogues of curcumin” (2008)
The source made the active and inactive calls. No cut-off for these calls is given here.

Key:
[1] = tested on: J774.A1; assay: Antiinflammatory activity in mouse J774A.1 cells assessed as inhibition of lipopolysaccharide-induced IL6 production pretreated for 2 hrs at 10 uM before LPS challenge; assay type: functional, cell-based
How it was run: (§1)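 J774A.1 macrophages pretreated 2 h with test agent at 10 μM or vehicle, then stimulated with LPS 0.5 μg/ml for 24 h. Media collected and centrifuged (14,000 rpm, 5 min); TNF-α and IL-6 quantified by mouse ELISA kits. Total protein of viable cell pellets measured by Bio-Rad protein assay. Results expressed as percent of LPS control.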

[2] = tested on: J774.A1; assay: Antiinflammatory activity in mouse J774A.1 cells assessed as inhibition of lipopolysaccharide-induced TNFalpha production pretreated for 2 hrs at 10 uM before LPS challenge; assay type: functional; how it was run: as §1

Structure (SMILES)	Activity [1]	Activity [2]
CN(C)c1ccc(/C=C/C(=O)/C=C/c2ccc(N(C)C)cc2)cc1	Active	Active
O=C(/C=C/c1ccc(OC2CCCCO2)cc1)/C=C/c1ccc(OC2CCCCO2)cc1 (stereo not drawn)	–	Active
COc1cc(/C=C2\CCC/C(=C\c3ccc(O)c(OC)c3)C2=O)ccc1O	Active	Active
CN(C)CCCOc1ccc(/C=C2\CC/C(=C\c3ccc(OCCCN(C)C)cc3)C2=O)cc1	Active	Active
COc1cc(/C=C2\CC/C(=C\c3ccc(O)c(OC)c3)C2=O)ccc1O	Active	Active
COc1cc(/C=C/C(=O)CC(=O)/C=C/c2ccc(O)c(OC)c2)ccc1O	–	Active
C=CCOc1ccc(/C=C2\CCC/C(=C\c3ccc(OCC=C)cc3)C2=O)cc1	–	Active
O=C1/C(=C/c2ccc(Br)o2)CCC/C1=C\c1ccc(Br)o1	–	Active
O=C1/C(=C/c2cccs2)CC/C1=C\c1cccs1	–	Active
COc1cc(/C=C/C(=O)/C=C/c2ccc(O)c(OC)c2)ccc1O	Active	Active
C=CCOc1ccc(/C=C/C(=O)/C=C/c2ccc(OCC=C)cc2)cc1	–	Active
Cc1ccc(/C=C2\CC/C(=C\c3ccc(C)s3)C2=O)s1	–	Active
COc1cc(/C=C2\CCC/C(=C\c3ccc(OC4CCCCO4)c(OC)c3)C2=O)ccc1OC1CCCCO1 (stereo not drawn)	–	Active
CN(C)c1ccc(/C=C2\CCC/C(=C\c3ccc(N(C)C)cc3)C2=O)cc1	Active	Active
CN(C)c1ccc(/C=C2\CC/C(=C\c3ccc(N(C)C)cc3)C2=O)cc1	Active	Active
COc1cc(/C=C2\CC/C(=C\c3ccc(OC4CCCCO4)c(OC)c3)C2=O)ccc1OC1CCCCO1 (stereo not drawn)	–	Active
